Data on seven molecules can be found in ChEMBL document CHEMBL1156910, “Binding of curcumin and its long chain derivatives to the activator binding domain of novel protein kinase C” (Bioorg Med Chem, 2010).

pEC50: −log10 of the molar value.

A word on the pEC50: it is the negative decadic logarithm of the EC50, by convention in mol/L. Low values mean a high EC50, high ones a low EC50.

The target in test [1] is Protein kinase C delta type (Homo sapiens, UniProt Q05655). The test is described as follows: Binding affinity to GST-tagged PKCdelta expressed in Escherichia coli BL21(DE3) by fluorescence quenching. In a few lines: (§1)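 Isolated C1B subdomain made in E. coli as GST fusion, purified on glutathione-Sepharose, GST removed by thrombin, then ammonium sulfate precipitation and Superdex 75 gel filtration. Excitation 280 nm, intrinsic emission at 350 nm as (F0-F)/F, Hill fit gives EC50.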

Test [2] concerns the target T1, Protein kinase C epsilon type (Homo sapiens, UniProt Q02156).
T1 sequence (Q02156 whole entry): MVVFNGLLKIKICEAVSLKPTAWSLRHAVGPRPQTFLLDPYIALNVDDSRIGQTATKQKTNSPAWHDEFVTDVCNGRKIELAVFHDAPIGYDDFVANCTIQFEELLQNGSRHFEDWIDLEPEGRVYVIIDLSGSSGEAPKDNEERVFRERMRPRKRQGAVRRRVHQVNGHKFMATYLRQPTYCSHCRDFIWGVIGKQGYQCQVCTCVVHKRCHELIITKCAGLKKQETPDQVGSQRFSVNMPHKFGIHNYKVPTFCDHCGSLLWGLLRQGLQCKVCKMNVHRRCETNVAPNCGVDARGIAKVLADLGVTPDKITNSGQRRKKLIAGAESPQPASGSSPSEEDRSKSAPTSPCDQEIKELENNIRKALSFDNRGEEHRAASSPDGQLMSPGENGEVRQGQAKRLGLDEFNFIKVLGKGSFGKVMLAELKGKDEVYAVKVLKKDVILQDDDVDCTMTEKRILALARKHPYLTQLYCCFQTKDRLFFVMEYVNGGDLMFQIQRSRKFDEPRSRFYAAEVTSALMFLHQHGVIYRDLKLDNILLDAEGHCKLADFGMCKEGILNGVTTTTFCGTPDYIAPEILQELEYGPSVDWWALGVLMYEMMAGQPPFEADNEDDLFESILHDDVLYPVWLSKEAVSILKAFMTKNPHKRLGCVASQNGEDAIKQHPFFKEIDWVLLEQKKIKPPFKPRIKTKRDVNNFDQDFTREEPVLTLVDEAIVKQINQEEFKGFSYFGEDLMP
The test is described as follows: Binding affinity to GST-tagged PKCepsilon expressed in Escherichia coli BL21(DE3) by fluorescence quenching. Summed up: as §1

For test [3], the target named is Protein kinase C theta type (Homo sapiens, UniProt Q04759). The test is described as follows: Binding affinity to GST-tagged PKCtheta expressed in Escherichia coli BL21(DE3) by fluorescence quenching. Summed up:
as §1

Protein kinase C theta type, sequence (Q04759 whole entry): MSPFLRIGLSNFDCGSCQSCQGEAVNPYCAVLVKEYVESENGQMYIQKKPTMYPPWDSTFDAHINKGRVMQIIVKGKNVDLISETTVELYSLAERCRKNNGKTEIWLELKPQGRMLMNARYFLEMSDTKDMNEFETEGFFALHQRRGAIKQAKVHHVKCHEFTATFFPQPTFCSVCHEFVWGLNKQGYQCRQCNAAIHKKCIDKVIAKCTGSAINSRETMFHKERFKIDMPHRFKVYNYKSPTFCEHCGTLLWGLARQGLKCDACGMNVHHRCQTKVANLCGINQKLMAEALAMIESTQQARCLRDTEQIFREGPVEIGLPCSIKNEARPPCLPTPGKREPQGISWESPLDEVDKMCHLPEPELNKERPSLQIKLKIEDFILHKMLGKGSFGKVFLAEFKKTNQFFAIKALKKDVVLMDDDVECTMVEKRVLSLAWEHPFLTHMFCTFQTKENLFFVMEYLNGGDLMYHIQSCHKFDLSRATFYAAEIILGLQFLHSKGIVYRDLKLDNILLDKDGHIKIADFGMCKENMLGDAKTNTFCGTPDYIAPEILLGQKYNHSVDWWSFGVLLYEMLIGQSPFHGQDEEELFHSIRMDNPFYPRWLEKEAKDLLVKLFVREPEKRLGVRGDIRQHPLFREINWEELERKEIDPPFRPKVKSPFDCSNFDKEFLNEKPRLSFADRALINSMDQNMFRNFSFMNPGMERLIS
Protein kinase C delta type, sequence (Q05655 whole entry, the tested form may be a part): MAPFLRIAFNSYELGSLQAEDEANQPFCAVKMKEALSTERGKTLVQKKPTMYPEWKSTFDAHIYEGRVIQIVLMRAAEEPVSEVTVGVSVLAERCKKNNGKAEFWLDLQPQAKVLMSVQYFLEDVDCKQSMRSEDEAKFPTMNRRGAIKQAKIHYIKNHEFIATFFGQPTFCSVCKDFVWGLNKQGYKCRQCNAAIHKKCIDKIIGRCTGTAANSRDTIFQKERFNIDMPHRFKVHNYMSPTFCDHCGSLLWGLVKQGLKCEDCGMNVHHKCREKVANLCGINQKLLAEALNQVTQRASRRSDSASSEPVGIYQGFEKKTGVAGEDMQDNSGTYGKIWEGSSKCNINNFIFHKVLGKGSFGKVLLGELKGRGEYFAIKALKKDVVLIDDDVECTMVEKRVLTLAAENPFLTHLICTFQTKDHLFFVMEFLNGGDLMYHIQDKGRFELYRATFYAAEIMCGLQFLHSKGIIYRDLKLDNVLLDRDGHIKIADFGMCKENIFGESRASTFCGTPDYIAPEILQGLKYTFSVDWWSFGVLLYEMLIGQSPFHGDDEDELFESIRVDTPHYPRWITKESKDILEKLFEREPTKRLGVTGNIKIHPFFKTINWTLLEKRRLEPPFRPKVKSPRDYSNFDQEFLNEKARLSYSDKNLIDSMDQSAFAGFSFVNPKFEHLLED

`O=C(/C=C(O)/C=C/c1ccc(O)c(O)c1)/C=C/c1ccc(O)c(O)c1`: the pEC50 in test [1] was 4.90; in test [2], 4.95; in test [3], 5.18.

`CCCCCCCC(=O)OC[C@H](CO)OC(=O)CCCCCCC` had a pEC50 in test [3] of 5.28.

For `CCCCCCCCCCCCCCCCOc1ccc(/C=C/C(O)=C/C(=O)/C=C/c2ccc(O)c(OC)c2)cc1OC`, the negative-log EC50 (pEC50) in test [1] was 5.05; in test [2] it was 4.97; in test [3], 5.23.

`CCCCCCCC/C=C\CCCCCCCC(=O)OC[C@H](CO)OC(=O)CCCCCCC/C=C\CCCCCCCC`: the pEC50 in test [1] is 5.13; in test [2], 4.85; in test [3], 5.06.

In the case of `CCCCCCCCOc1ccc(/C=C/C(O)=C/C(=O)/C=C/c2ccc(O)c(OC)c2)cc1OC`, the figures for the pEC50 in test [1], in test [2] and in test [3] were 5.06, 5.01 and 5.40, respectively.

Regarding `COc1cc(/C=C/C(=O)CC(=O)/C=C/c2ccc(O)c(OC)c2)ccc1O` [CURCUMIN], the pEC50 was 4.97 in test [1], 5.06 in test [2] and 4.96 in test [3].

As for `CCCCCCCCCCCCCC(=O)O[C@@H]1[C@@H](C)[C@@]2(O)[C@@H](C=C(CO)C[C@]3(O)C(=O)C(C)=C[C@@H]23)[C@@H]2C(C)(C)[C@]12OC(C)=O` [PHORBOL MYRISTATE ACETATE], the results for the negative logarithm of the EC50 (pEC50) in test [1], in test [2] and in test [3] were 5.29, 5.25 and 5.50, respectively.
